Test results from ChEMBL document CHEMBL3856209, “Novel pyrazolopyridine derivatives as potential angiogenesis inhibitors: Synthesis, biological evaluation and transcriptome-based mechanistic analysis” (Eur J Med Chem, 2016).
The source made the active and inactive calls. No cut-off for these calls is given here.

What was measured:
HUVEC [1] = experiment: Effect on SPC24 gene expression in serum-starved HUVEC after 6 hrs by microarray analysis relative to control; assay type: functional, Homo sapiens
In short: (§1)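 Confluent serum-starved HUVEC (primary, pooled from 3–5 donors, passage ≤4) treated with 2 μM compound or DMSO vehicle in 2.5% FBS for 6 h or 24 h. Total RNA hybridized to Illumina Human-HT12 arrays, background-corrected, vst-transformed and rsn-normalized. Differential expression versus DMSO by moderated paired t-test (p < 0.05, |log2 fold change| > 0.5).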

HUVEC [2] = experiment: Effect on ELMOD1 gene expression in serum-starved HUVEC after 24 hrs by microarray analysis relative to control; assay type: functional, Homo sapiens
In short: (§2)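 Confluent, serum-starved HUVEC (pooled from 3–5 donors, passage ≤4) treated with 2 μM compound or vehicle with 2.5% FBS for 6 h or 24 h. Total RNA hybridized to Illumina Human-HT12 arrays. Data were background-corrected, vst-transformed and rsn-normalized. Hits called by moderated paired t-test versus DMSO-treated cells, p < 0.05 and log2 fold change >|0.5|.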

HUVEC [3] = experiment: Effect on MBNL2 gene expression in serum-starved HUVEC after 6 hrs by microarray analysis relative to control; assay type: functional, Homo sapiens
In short: (§3)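 Serum-starved confluent HUVEC (pooled from 3–5 donors, passage ≤4) were treated with 2 μM compound or vehicle in 2.5% FBS for 6 h or 24 h, and total RNA was isolated. Hybridization was on Illumina Human-HT12. Data were processed with bgAdjust, vst and rsn normalization. Changes versus DMSO were called by moderated paired t-test at p < 0.05 and |log2 fold change| > 0.5.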

HUVEC [4] = experiment: Effect on UBE2C gene expression in serum-starved HUVEC after 24 hrs by microarray analysis relative to control; assay type: functional, Homo sapiens; in short: as §1
HUVEC (Homo sapiens) = experiment: Antiproliferative activity against human HUVEC cells assessed as decrease in VEGF-165-induced cell growth at 0.5 to 2 uM after 24 to 48 hrs by CyQUANT cell proliferation assay
HUVEC [5] = experiment: Effect on PNISR gene expression in serum-starved HUVEC after 6 hrs by microarray analysis relative to control; assay type: functional, Homo sapiens; in short: as §3
HUVEC [6] = experiment: Effect on DLC1 gene expression in serum-starved HUVEC after 6 hrs by microarray analysis relative to control; assay type: functional, Homo sapiens; in short: as §2
HUVEC [7] = experiment: Effect on MAP1B gene expression in serum-starved HUVEC after 24 hrs by microarray analysis relative to control; assay type: functional, Homo sapiens; in short: as §3
HUVEC [8] = experiment: Effect on CKS2 gene expression in serum-starved HUVEC after 24 hrs by microarray analysis relative to control; assay type: functional, Homo sapiens; in short: as §2
HUVEC [9] = experiment: Effect on GNG12 gene expression in serum-starved HUVEC after 6 hrs by microarray analysis relative to control; assay type: functional, Homo sapiens; in short: as §2
HUVEC [10] = experiment: Effect on ASPM gene expression in serum-starved HUVEC after 24 hrs by microarray analysis relative to control; assay type: functional, Homo sapiens
In short: (§4)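 Serum-starved confluent HUVEC treated with 2 μM compound or DMSO in 2.5% FBS for 6 h or 24 h; RNA hybridized to Illumina Human-HT12 arrays. Data background-corrected, vst-transformed and rsn-normalized. Differential probes called by moderated paired t-test (limma) at p < 0.05 and log2 fold change >|0.5| vs DMSO.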

HUVEC [11] = experiment: Effect on ELMOD1 gene expression in serum-starved HUVEC after 6 hrs by microarray analysis relative to control; assay type: functional, Homo sapiens; in short: as §2
HUVEC [12] = experiment: Effect on MBNL2 gene expression in serum-starved HUVEC after 24 hrs by microarray analysis relative to control; assay type: functional, Homo sapiens; in short: as §3
HUVEC [13] = experiment: Effect on CXCL16 gene expression in serum-starved HUVEC after 6 hrs by microarray analysis relative to control; assay type: functional, Homo sapiens; in short: as §1
HUVEC [14] = experiment: Effect on SULF1 gene expression in serum-starved HUVEC after 6 hrs by microarray analysis relative to control; assay type: functional, Homo sapiens
HUVEC [15] = experiment: Effect on CCNA2 gene expression in serum-starved HUVEC after 6 hrs by microarray analysis relative to control; assay type: functional, Homo sapiens; in short: as §4
HUVEC [16] = experiment: Effect on KRT18P55 gene expression in serum-starved HUVEC after 6 hrs by microarray analysis relative to control; assay type: functional, Homo sapiens; in short: as §3
HUVEC [17] = experiment: Effect on F2RL1 gene expression in serum-starved HUVEC after 6 hrs by microarray analysis relative to control; assay type: functional, Homo sapiens; in short: as §1
HUVEC [18] = experiment: Effect on MYO10 gene expression in serum-starved HUVEC after 6 hrs by microarray analysis relative to control; assay type: functional, Homo sapiens
HUVEC [19] = experiment: Effect on ACSS2 gene expression in serum-starved HUVEC after 6 hrs by microarray analysis relative to control; assay type: functional, Homo sapiens; in short: as §4
[20] = Upregulation of HMGCS1 gene expression in serum-starved HUVEC at 2 uM after 24 hrs by qRT-PCR analysis; assay type: functional, cell-based; conditions: Homo sapiens
HUVEC [21] = experiment: Effect on GRPEL2 gene expression in serum-starved HUVEC after 6 hrs by microarray analysis relative to control; assay type: functional, Homo sapiens; in short: as §2
HUVEC [22] = experiment: Effect on HMGB2 gene expression in serum-starved HUVEC after 6 hrs by microarray analysis relative to control; assay type: functional, Homo sapiens
HUVEC [23] = experiment: Effect on TK1 gene expression in serum-starved HUVEC after 6 hrs by microarray analysis relative to control; assay type: functional, Homo sapiens
HUVEC [24] = experiment: Effect on SULT1C4 gene expression in serum-starved HUVEC after 6 hrs by microarray analysis relative to control; assay type: functional, Homo sapiens
HUVEC [25] = experiment: Effect on MYO10 gene expression in serum-starved HUVEC after 24 hrs by microarray analysis relative to control; assay type: functional, Homo sapiens; in short: as §3
HUVEC [26] = experiment: Effect on FEN1 gene expression in serum-starved HUVEC after 24 hrs by microarray analysis relative to control; assay type: functional, Homo sapiens; in short: as §1
HUVEC [27] = experiment: Effect on TUBB2B gene expression in serum-starved HUVEC after 6 hrs by microarray analysis relative to control; assay type: functional, Homo sapiens
HUVEC [28] = experiment: Effect on OIP5 gene expression in serum-starved HUVEC after 6 hrs by microarray analysis relative to control; assay type: functional, Homo sapiens
HUVEC [29] = experiment: Effect on MGARP gene expression in serum-starved HUVEC after 6 hrs by microarray analysis relative to control; assay type: functional, Homo sapiens; in short: as §3
HUVEC [30] = experiment: Effect on CD68 gene expression in serum-starved HUVEC after 6 hrs by microarray analysis relative to control; assay type: functional, Homo sapiens; in short: as §4
HUVEC [31] = experiment: Effect on CTSH gene expression in serum-starved HUVEC after 6 hrs by microarray analysis relative to control; assay type: functional, Homo sapiens; in short: as §2
HUVEC [32] = experiment: Effect on SERPINB2 gene expression in serum-starved HUVEC after 24 hrs by microarray analysis relative to control; assay type: functional, Homo sapiens
HUVEC [33] = experiment: Effect on PCYT2 gene expression in serum-starved HUVEC after 24 hrs by microarray analysis relative to control; assay type: functional, Homo sapiens
HUVEC [34] = experiment: Effect on SND1-IT1 gene expression in serum-starved HUVEC after 6 hrs by microarray analysis relative to control; assay type: functional, Homo sapiens
[35] = target: Vascular endothelial growth factor receptor 2 (Homo sapiens) (UniProt P35968); experiment: Inhibition of VEGF-165-induced VEGFR2 autophosphorylation at Tyr996 in serum-starved HUVEC at 2 uM preincubated for 2 hrs followed by VEGF-165 induction measured after 5 mins by Western blot analysis; assay type: cell-based
HUVEC [36] = experiment: Effect on GANAB gene expression in serum-starved HUVEC after 24 hrs by microarray analysis relative to control; assay type: functional, Homo sapiens; in short: as §2
HUVEC [37] = experiment: Effect on GANAB gene expression in serum-starved HUVEC after 6 hrs by microarray analysis relative to control; assay type: functional, Homo sapiens; in short: as §2

Vascular endothelial growth factor receptor 2 (Homo sapiens), sequence (P35968 whole entry): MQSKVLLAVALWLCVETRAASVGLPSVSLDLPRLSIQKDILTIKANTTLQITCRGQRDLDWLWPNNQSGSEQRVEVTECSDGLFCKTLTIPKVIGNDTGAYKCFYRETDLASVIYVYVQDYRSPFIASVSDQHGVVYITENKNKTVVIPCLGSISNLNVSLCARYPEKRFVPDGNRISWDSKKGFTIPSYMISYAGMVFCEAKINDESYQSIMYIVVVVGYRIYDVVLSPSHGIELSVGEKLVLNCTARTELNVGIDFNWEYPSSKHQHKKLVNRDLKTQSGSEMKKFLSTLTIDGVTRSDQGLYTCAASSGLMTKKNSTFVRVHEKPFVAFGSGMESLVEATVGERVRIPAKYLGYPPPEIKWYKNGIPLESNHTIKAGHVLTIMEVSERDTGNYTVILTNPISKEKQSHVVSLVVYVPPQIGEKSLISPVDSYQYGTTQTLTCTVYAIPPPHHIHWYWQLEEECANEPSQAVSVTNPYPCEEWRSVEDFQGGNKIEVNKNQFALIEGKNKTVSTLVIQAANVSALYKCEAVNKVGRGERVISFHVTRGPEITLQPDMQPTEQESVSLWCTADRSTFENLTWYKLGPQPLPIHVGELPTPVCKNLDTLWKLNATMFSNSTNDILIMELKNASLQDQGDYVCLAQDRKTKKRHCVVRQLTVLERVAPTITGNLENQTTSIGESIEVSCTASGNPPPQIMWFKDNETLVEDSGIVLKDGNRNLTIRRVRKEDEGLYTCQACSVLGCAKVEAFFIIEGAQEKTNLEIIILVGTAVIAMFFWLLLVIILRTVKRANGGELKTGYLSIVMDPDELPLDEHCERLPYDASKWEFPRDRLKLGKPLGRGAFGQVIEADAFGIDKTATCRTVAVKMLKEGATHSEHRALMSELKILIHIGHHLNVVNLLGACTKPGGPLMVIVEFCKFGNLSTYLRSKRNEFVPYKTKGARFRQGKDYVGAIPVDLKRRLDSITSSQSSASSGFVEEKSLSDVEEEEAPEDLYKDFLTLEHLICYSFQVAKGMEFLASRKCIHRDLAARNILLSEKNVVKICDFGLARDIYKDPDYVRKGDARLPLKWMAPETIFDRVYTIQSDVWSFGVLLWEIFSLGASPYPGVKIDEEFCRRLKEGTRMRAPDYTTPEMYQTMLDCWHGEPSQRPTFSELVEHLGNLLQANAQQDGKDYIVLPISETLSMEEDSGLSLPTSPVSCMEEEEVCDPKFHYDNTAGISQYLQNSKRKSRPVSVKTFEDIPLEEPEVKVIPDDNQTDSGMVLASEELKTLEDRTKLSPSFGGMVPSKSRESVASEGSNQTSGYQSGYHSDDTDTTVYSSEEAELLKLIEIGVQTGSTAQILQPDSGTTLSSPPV

COc1ccc(Cn2nc(-c3ccccc3)c3cc(Cl)nc(N4CCNCC4)c32)cc1
log2FC (HUVEC [1]): 0.1186 | log2FC (HUVEC [2]): -0.514 | log2FC (HUVEC [3]): 0.2488 | log2FC (HUVEC [4]): -0.5278 | Activity (HUVEC (Homo sapiens)): Active | log2FC (HUVEC [5]): 0.5127 | log2FC (HUVEC [6]): 0.5758 | log2FC (HUVEC [7]): -0.053 | log2FC (HUVEC [8]): -0.5724 | fold change (FC) (HUVEC [9]): 0.5853 | log2FC (HUVEC [10]): -0.5316 | log2FC (HUVEC [11]): -0.1337 | log2FC (HUVEC [12]): 0.526

COc1ccc(Cn2nc(-c3ccccc3)c3cc(Nc4ccc(N5CCN(C)CC5)cc4)nc(N4CCN(C)CC4)c32)cc1
log2FC (HUVEC [1]): -0.1032 | fold change (FC) (HUVEC [13]): 0.5236 | log2FC (HUVEC [14]): 0.5151 | log2FC (HUVEC [15]): -0.1788 | log2FC (HUVEC [16]): -0.0175 | fold change (FC) (HUVEC [17]): 0.5398 | fold change (FC) (HUVEC [18]): -0.0407 | fold change (FC) (HUVEC [19]): 0.2037 | Activity [20]: Active | fold change (FC) (HUVEC [21]): 0.2207 | fold change (FC) (HUVEC [22]): -0.0362 | log2FC (HUVEC [4]): -0.9349 | log2FC (HUVEC [23]): -0.2736 | fold change (FC) (HUVEC [24]): 0.1329 | Activity (HUVEC (Homo sapiens)): Active | log2FC (HUVEC [25]): 0.507 | fold change (FC) (HUVEC [26]): -0.6 | fold change (FC) (HUVEC [27]): 0.219 | log2FC (HUVEC [10]): -0.6736 | fold change (FC) (HUVEC [28]): -0.4214 | log2FC (HUVEC [29]): -0.2938 | fold change (FC) (HUVEC [30]): 0.5187 | fold change (FC) (HUVEC [31]): 0.4595 | log2FC (HUVEC [32]): -0.6601 | log2FC (HUVEC [33]): 0.5377

COc1ccc(Cn2nc(-c3ccccc3)c3cc(Nc4ccc(N5CCN(C)CC5)cc4)nc(N4CCNCC4)c32)cc1
log2FC (HUVEC [34]): -0.0103 | inhibition [35]: Active | log2FC (HUVEC [6]): 0.3681 | log2FC (HUVEC [9]): 0.6358 | log2FC (HUVEC [36]): -0.5222 | log2FC (HUVEC [37]): -0.1113
